{"data": "Measured values from different studies", "target": "Mitotic checkpoint serine/threonine-protein kinase BUB1 (BUB1, Homo sapiens, UniProt O43683)"}
{"SMILES": "C=CC(=O)N1CCC(C(=O)NCC(=O)N2CCN(c3nc(-c4cnc(N)nc4C(F)F)nc(N4CCOCC4)n3)CC2)CC1", "assay": "binding, competition with immobilised ligand", "setting": "1 µM", "remaining binding": "77%"}
{"SMILES": "COc1cc(-c2cn(C3CCc4c(F)cccc4N(CC(F)(F)F)C3=O)nn2)ccc1-n1cnc(C)c1 (stereo not shown)", "assay": "cell-free assay, competition with immobilised ligand", "setting": "1 µM", "remaining binding": "100%"}
{"SMILES": "CCN1CCN(Cc2ccc(C(=O)Nc3ccc(C)c(Oc4ccc5c(c4)CC(=O)N5)c3)cc2C(F)(F)F)CC1", "assay": "binding, competition with immobilised ligand", "setting": "1 µM", "remaining binding": "100%"}
{"SMILES": "CN(CCCC(F)(F)F)c1nccc(-c2cnn3ncccc23)n1", "assay": "binding", "setting": "1 µM", "remaining binding": "91%"}
{"SMILES": "CNC(=O)[C@@H]1CC[C@@H](n2c(-c3ccc4cnccc4c3)nc3ccc(C(=O)NCc4cccc(C(N)=O)c4)cc32)C1", "assay": "binding, competition with immobilised ligand", "setting": "1 µM", "remaining binding": "100%"}
{"SMILES": "C[C@@H]1CCN(c2nccc(-c3cnn4ncccc34)n2)C1", "assay": "binding", "setting": "1 µM", "remaining binding": "71%"}
{"SMILES": "O=C(c1ccc(Nc2nccc(-c3cc4ccccc4s3)n2)cc1)N1CCC(N2CCCC2)CC1", "assay": "binding, competition with immobilised ligand", "setting": "1 µM", "remaining binding": "45%"}
{"SMILES": "CN(C)c1nccc(-c2cnc3ncccn23)n1", "assay": "binding", "setting": "1 µM", "remaining binding": "78%"}
{"SMILES": "c1cncc(-c2cccc(Nc3nccc(NC4CCCCC4)n3)c2)c1", "assay": "binding, competition with immobilised ligand", "setting": "10 µM", "remaining binding": "59%"}
{"SMILES": "COc1ncc2cc3ccccc3nc2c1C#N", "assay": "cell-free assay, competition with immobilised ligand", "setting": "5 µM", "remaining binding": "92%"}
{"SMILES": "CS(=O)(=O)N1CCCC(NC(=O)[C@H](CCC2CCCCC2)NC(=O)c2ccc(CNc3ncnc4c3nnn4-c3ccccc3)cc2)C1 (stereo partly shown)", "assay": "cell-free assay, competition with immobilised ligand", "setting": "0.1 µM", "remaining binding": "100%"}
{"SMILES": "O=C(Nc1c[nH]nc1C(=O)NC1CCNCC1)c1cc(F)cc(F)c1", "assay": "binding, competition with immobilised ligand", "setting": "1 µM", "remaining binding": "100%"}
{"SMILES": "O=C(N1CCS(=O)(=O)CC1)N1C[C@H](c2ccc(OC(F)(F)F)cc2)C[C@H](c2nc(C3CC3)no2)C1", "assay": "cell-free assay, competition with immobilised ligand", "setting": "1 µM", "remaining binding": "100%"}
{"SMILES": "Cc1cnn2ncc(-c3ccnc(N(C)C)n3)c2c1", "assay": "binding", "setting": "1 µM", "remaining binding": "63%"}
{"SMILES": "C[C@@H]1CN(c2cc(-c3n[nH]c4ccc(OC5(C)CC5)cc34)ncn2)C[C@H](C)O1", "assay": "cell-free assay, competition with immobilised ligand", "setting": "0.1 µM", "remaining binding": "84%"}
{"SMILES": "O=C(NCCCN1CCOCC1)c1ccc(Nc2ncc(Cl)c(-c3ccc(Cl)s3)n2)cc1", "assay": "binding, competition with immobilised ligand", "setting": "1 µM", "remaining binding": "80%"}
{"SMILES": "c1cnn2ncc(-c3ccnc(N4CCC45COC5)n3)c2c1", "assay": "binding", "setting": "1 µM", "remaining binding": "46%"}
{"SMILES": "C[C@@]1(Cc2ccc(C#N)cc2)C(=O)N(c2cc(Cl)cc(Cl)c2)c2ncc(C(=O)NC3(c4nc(C5CCC5)no4)CC3)n21", "assay": "cell-free assay, competition with immobilised ligand", "setting": "1 µM", "remaining binding": "100%"}
{"SMILES": "COc1ccnn2ncc(-c3ccnc(N(C)C)n3)c12", "assay": "binding", "setting": "1 µM", "remaining binding": "96%"}
{"SMILES": "CC(=O)C1=C(C)N(c2cccc(C(F)(F)F)c2)C(=O)N[C@@H]1c1ccc(C#N)nc1", "assay": "cell-free assay, competition with immobilised ligand", "setting": "1 µM", "remaining binding": "100%"}
{"SMILES": "N[C@@H]1CCN(c2nccc(-c3cnn4ncccc34)n2)C1", "assay": "binding", "setting": "1 µM", "remaining binding": "93%"}
{"SMILES": "O=C(c1ccc(Nc2ncc(Cl)c(-c3ccc(Cl)s3)n2)cc1)N1CCC(N2CCCC2)CC1", "assay": "binding, competition with immobilised ligand", "setting": "1 µM", "remaining binding": "65%"}
